Reference: ChEMBL document CHEMBL5143735, “Design, Synthesis, and Characterization of [18F]mG2P026 as a High-Contrast PET Imaging Ligand for Metabotropic Glutamate Receptor 2” (J Med Chem, 2022)

Legend:
[1] = biological target: Metabotropic glutamate receptor 1 (Homo sapiens, UniProt Q13255); test: Agonist activity at mGlu1 receptor (unknown origin) expressed in human Flp-In-T-REx-293 cells by Ca2+ mobilization assay
[2] = biological target: Metabotropic glutamate receptor 5 (Homo sapiens, UniProt P41594); test: Agonist activity at mGlu5 receptor (unknown origin) expressed in human Flp-In-T-REx-293 cells by Ca2+ mobilization assay
[3] = biological target: Metabotropic glutamate receptor 6 (Homo sapiens, UniProt O15303); test: Agonist activity at mGlu6 receptor (unknown origin) expressed in human Flp-In-T-REx-293 cells by luciferase based GloSensor cAMP Assay; type: functional, cell-based, HEK293
In short: (§1)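 Tetracycline-inducible Flp-In T-REx-293 cells stably carrying mGluR4, mGluR6 or mGluR8, grown in DMEM with 10% FBS, hygromycin B and blasticidin at 37 °C, 5% CO2. Gi/o-coupled receptor activation read as intracellular cAMP change by split-luciferase GloSensor biosensor. EC50 from four-parameter logistic fit of concentration–response curves; each assay run at least three times.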

[4] = biological target: Metabotropic glutamate receptor 8 (Homo sapiens, UniProt O00222); test: Agonist activity at mGlu8 receptor (unknown origin) expressed in human Flp-In-T-REx-293 cells by luciferase based GloSensor cAMP Assay; type: functional, cell-based, HEK293
In short: as §1

[5] = biological target: Metabotropic glutamate receptor 4 (Homo sapiens, UniProt Q14833); test: Agonist activity at mGlu4 receptor (unknown origin) expressed in human Flp-In-T-REx-293 cells by luciferase based GloSensor cAMP Assay; type: functional, cell-based, HEK293
In short: as §1

in vivo [6] = details: cynomolgus monkey, whole blood and plasma
[7] = Unbound fraction in cynomolgus monkey plasma measured upto 140 mins by ultracentrifugation
in vivo [8] = details: cynomolgus monkey, plasma

Metabotropic glutamate receptor 8, sequence (O00222 whole entry): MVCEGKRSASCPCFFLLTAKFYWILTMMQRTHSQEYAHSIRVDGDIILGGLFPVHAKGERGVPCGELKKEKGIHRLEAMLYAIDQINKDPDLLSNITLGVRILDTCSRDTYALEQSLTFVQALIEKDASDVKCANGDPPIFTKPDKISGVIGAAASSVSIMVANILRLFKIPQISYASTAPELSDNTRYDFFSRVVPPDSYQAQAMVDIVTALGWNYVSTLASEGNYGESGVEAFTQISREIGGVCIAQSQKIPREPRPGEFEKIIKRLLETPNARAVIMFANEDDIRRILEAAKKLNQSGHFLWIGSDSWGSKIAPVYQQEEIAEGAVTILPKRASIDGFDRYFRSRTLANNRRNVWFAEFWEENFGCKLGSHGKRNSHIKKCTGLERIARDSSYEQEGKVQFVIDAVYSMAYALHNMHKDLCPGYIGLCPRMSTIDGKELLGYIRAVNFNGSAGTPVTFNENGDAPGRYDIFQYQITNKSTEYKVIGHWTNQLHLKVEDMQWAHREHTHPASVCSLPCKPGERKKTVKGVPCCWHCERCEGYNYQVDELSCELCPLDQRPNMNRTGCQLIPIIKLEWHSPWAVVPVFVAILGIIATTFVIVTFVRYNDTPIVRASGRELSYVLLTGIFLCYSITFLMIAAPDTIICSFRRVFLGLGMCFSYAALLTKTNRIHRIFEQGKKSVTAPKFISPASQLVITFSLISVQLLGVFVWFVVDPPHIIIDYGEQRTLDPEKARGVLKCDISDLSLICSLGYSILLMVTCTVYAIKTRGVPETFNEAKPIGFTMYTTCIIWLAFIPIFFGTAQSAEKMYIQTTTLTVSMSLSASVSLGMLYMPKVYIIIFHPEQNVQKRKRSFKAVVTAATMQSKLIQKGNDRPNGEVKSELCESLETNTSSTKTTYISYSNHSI
Metabotropic glutamate receptor 4, sequence (Q14833 whole entry): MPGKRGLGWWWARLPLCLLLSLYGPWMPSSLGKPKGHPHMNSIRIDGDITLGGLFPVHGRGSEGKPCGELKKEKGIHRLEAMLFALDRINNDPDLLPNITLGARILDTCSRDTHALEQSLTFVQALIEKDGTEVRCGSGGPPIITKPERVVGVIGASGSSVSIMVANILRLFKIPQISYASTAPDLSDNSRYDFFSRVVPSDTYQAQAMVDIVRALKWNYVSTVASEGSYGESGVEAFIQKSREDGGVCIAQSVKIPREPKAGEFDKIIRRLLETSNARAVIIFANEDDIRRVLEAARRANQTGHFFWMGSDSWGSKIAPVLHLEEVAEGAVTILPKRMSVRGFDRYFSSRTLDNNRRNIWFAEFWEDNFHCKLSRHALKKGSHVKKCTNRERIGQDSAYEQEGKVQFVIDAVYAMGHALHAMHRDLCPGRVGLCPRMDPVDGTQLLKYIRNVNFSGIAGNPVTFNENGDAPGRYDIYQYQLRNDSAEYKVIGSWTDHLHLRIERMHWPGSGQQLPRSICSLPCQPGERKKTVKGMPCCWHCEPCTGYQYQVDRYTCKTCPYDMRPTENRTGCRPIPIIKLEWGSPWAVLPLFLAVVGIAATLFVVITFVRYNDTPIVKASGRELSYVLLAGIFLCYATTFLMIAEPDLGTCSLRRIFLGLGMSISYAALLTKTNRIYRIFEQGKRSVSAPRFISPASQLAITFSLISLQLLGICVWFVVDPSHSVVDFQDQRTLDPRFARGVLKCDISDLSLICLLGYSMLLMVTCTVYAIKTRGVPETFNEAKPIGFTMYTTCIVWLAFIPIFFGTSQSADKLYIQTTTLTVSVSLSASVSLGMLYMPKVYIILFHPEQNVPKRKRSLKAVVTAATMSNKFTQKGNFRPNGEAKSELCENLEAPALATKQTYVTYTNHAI
Metabotropic glutamate receptor 1, sequence (Q13255 whole entry): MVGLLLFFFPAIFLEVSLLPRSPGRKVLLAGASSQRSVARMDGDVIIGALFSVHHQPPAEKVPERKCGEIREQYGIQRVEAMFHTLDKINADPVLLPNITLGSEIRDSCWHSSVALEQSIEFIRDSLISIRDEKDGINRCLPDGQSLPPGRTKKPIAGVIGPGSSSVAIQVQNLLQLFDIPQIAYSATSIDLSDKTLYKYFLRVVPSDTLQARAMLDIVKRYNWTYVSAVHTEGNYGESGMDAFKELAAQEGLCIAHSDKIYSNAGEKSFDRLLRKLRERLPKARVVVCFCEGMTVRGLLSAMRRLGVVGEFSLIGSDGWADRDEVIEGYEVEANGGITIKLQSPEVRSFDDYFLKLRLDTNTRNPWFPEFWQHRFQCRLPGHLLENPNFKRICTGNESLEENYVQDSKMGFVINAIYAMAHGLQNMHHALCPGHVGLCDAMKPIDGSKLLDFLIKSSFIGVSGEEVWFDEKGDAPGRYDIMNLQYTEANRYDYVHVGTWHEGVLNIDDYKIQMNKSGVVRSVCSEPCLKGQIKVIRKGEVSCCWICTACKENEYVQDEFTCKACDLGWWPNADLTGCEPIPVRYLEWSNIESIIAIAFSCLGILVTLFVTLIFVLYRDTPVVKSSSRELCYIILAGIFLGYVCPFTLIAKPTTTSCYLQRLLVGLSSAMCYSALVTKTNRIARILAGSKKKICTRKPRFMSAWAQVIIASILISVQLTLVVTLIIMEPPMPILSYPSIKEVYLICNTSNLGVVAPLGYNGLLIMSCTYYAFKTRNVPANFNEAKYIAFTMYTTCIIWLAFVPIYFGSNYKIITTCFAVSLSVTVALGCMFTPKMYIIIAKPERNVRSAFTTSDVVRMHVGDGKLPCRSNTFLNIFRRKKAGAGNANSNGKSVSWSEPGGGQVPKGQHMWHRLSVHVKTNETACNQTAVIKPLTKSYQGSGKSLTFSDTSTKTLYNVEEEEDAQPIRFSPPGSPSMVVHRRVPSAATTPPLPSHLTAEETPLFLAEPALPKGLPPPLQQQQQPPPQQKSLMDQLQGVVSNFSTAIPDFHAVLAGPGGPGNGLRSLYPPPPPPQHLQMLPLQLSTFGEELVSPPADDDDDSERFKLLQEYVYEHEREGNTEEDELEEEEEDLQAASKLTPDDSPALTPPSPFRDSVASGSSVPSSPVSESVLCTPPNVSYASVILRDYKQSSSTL
Metabotropic glutamate receptor 6, sequence (O15303 whole entry): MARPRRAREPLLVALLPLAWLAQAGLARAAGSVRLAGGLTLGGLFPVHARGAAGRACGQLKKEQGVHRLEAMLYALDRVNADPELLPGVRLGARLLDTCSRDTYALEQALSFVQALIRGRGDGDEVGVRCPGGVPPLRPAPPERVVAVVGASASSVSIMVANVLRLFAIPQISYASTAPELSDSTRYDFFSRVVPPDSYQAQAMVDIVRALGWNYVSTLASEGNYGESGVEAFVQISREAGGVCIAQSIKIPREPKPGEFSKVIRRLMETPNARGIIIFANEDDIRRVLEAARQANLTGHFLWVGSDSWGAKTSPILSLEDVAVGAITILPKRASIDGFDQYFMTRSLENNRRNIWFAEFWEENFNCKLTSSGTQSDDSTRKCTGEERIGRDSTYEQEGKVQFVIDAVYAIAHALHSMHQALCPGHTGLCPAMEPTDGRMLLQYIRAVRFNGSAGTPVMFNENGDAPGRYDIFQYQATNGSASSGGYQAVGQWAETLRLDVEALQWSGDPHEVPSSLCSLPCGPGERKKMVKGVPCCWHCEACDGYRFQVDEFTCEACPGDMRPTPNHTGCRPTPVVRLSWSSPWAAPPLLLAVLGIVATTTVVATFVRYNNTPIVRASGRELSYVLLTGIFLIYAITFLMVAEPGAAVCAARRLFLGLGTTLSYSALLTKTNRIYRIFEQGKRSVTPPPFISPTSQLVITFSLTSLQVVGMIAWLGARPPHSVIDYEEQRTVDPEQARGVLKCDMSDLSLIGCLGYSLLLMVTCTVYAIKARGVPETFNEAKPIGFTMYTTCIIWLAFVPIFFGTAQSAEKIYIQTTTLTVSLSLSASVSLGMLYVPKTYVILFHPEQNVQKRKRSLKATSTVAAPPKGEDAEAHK
Metabotropic glutamate receptor 5, sequence (P41594 whole entry): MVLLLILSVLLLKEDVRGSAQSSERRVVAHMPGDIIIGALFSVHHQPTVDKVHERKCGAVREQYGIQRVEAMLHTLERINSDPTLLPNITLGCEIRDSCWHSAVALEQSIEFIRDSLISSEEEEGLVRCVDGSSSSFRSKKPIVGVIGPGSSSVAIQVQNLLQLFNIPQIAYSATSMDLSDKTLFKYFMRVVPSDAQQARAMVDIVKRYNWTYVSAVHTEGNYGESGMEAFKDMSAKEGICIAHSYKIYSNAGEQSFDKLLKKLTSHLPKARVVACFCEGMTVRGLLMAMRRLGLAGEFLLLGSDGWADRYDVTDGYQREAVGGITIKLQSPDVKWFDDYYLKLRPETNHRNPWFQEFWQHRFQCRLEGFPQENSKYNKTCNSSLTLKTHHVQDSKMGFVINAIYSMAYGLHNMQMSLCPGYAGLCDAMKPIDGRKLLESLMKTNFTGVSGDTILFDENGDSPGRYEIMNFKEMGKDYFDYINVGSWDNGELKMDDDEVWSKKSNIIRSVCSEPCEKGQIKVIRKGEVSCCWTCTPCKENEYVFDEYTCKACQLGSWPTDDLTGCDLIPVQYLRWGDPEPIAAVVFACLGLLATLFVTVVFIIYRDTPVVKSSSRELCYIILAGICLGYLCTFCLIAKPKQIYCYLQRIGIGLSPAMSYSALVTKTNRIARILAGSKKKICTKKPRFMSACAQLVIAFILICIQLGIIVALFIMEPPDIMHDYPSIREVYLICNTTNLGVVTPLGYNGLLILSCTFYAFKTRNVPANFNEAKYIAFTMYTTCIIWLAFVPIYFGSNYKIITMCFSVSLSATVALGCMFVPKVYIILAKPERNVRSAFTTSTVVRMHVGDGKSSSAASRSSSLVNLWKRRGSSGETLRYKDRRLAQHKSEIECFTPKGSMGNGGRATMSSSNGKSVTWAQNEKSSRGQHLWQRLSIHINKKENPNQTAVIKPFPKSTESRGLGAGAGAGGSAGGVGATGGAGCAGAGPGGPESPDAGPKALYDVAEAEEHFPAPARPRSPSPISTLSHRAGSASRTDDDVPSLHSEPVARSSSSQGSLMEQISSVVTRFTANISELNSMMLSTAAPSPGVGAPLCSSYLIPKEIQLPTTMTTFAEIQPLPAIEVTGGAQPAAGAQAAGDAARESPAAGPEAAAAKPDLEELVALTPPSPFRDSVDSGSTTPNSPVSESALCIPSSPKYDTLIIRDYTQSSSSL

| SMILES | EC50 [1] [µM] | EC50 [2] [µM] | EC50 [3] [µM] | EC50 [4] [µM] | EC50 [5] [µM] | blood plasma ratio at 11 min (in vivo [6]) | fraction unbound at 2.333 h [7] | remaining at 1.5 h (in vivo [8]) [%] |
| --- | --- | --- | --- | --- | --- | --- | --- | --- |
| Fc1ccc(N2CCN(Cc3cc(C(F)(F)F)cn4c(CC5CC5)nnc34)CC2)c(F)c1 | > 10 | > 10 | > 10 | > 10 | > 10 | – | – | – |
| Fc1ccccc1N1CCN(Cc2ccn3c(CC4CC4)nnc3c2C(F)(F)F)CC1 | > 10 | > 10 | > 10 | > 10 | > 10 | – | – | – |
| O=C(c1cnc2c(cnn2CC2CC2)c1C(F)(F)F)N1CCN(c2ccc(F)cc2F)CC1 | > 1 | > 1 | > 1 | > 1 | > 1 | – | – | – |
| FC(F)(F)c1c(CN2CCC(c3ccc([18F])cc3Cl)CC2)ccn2c(CC3CC3)nnc12 | – | – | – | – | – | 1.12 | 0.12 | 49.3 |
| Fc1ccc(N2CCN(Cc3ccn4c(CC5CC5)nnc4c3C(F)(F)F)CC2)c(Cl)c1 | > 10 | > 10 | > 10 | > 10 | > 10 | – | – | – |
| Fc1cc(Cl)ccc1N1CCN(Cc2ccn3c(CC4CC4)nnc3c2C(F)(F)F)CC1 | > 10 | > 10 | > 10 | > 10 | > 10 | – | – | – |
